Test [1] concerns the target T1, JHDM1A (Homo sapiens, UniProt Q9Y2K7).
T1 sequence (Q9Y2K7 1-1162): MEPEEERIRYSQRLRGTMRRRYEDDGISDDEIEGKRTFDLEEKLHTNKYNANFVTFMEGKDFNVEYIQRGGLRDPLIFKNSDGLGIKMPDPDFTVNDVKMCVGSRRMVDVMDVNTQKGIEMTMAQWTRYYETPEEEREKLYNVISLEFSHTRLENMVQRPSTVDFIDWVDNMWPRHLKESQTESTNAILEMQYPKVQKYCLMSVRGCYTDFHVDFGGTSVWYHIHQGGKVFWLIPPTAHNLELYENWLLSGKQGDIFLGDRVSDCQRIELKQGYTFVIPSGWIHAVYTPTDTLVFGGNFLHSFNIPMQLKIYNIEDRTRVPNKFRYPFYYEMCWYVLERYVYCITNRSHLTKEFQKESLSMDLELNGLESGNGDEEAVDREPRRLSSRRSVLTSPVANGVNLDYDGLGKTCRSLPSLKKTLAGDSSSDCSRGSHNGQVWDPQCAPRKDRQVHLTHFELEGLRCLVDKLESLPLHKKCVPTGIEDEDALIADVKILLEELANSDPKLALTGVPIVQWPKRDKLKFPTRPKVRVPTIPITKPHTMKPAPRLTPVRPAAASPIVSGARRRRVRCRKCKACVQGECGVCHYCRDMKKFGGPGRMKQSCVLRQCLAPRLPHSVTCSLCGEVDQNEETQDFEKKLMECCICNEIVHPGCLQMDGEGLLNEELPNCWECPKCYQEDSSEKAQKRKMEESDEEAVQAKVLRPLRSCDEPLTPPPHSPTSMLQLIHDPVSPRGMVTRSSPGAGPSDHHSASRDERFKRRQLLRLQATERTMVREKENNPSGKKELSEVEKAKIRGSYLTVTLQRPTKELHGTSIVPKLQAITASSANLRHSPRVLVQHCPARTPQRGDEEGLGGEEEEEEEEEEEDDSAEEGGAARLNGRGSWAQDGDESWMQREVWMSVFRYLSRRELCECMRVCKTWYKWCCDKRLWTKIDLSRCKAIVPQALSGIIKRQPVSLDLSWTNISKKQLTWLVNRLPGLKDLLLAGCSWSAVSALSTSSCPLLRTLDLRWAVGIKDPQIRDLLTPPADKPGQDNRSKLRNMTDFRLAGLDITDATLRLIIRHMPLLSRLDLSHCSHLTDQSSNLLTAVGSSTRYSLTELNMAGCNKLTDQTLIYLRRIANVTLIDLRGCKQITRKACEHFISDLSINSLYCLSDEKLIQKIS
Kind of test: Fluorescence polarization. The format is binding. (In general: Fluorescence polarisation rises when a labelled molecule tumbles more slowly, as on binding a larger partner.)

The target in test [2] is T1, JHDM1A. Kind of test: Affinity pulldown of purified JHDM1A in the presence of HeLa histone proteins. The format is binding. The conditions noted are these: in the absence of UV irradiation. In outline:
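Acid-extracted HeLa histones were prepared by Triton lysis, then 0.2 N HCl overnight at 4 °C, then lyophilisation. Biotinylated peptide probe (20 μM) was loaded onto streptavidin magnetic beads for 30 min at 4 °C. Recombinant JHDM1A (5 μM) and equal amounts of histones were then added in 25 mM Tris, 100 mM NaCl, 5 μM NiCl2, pH 7.5, for 4 h at 4 °C. The 350 nm, 20 min UV step was omitted. Beads were washed in HEPES/1 M NaCl/1% Triton, then water.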

The target in the next test is JMJD1C/KDM3C (Homo sapiens, UniProt Q15652). Kind of test: Affinity pulldown from HeLa nuclear lysate, spectral count of JMJD1C/KDM3C. As to conditions: HeLa nuclear extract. In kind it is binding. In outline: (§1)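 HeLa cells were grown in DMEM with 10% FCS and 1% penicillin/streptomycin at 37 °C, 5% CO2. Nuclei were prepared by hypotonic swelling and douncing, extracted in 0.4 M NaCl/20% glycerol buffer, and dialysed into 20 mM HEPES, 100 mM KCl, 2 mM MgCl2, pH 7.9. Streptavidin bead pulldowns used 2 mL lysate, and a no-probe control was included. Bead-bound material was washed, reduced with 4 mM DTT, alkylated with 14 mM iodoacetamide, trypsin-digested on the beads overnight at 37 °C, and run on nanoLC-LTQ/Orbitrap. Searches used human UniProt at 1% FDR, with spectral-count quantification.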

Test [3] has as its target T2, JMJD2A/KDM4A (Homo sapiens, UniProt O75164).
T2 sequence (O75164 2-1064): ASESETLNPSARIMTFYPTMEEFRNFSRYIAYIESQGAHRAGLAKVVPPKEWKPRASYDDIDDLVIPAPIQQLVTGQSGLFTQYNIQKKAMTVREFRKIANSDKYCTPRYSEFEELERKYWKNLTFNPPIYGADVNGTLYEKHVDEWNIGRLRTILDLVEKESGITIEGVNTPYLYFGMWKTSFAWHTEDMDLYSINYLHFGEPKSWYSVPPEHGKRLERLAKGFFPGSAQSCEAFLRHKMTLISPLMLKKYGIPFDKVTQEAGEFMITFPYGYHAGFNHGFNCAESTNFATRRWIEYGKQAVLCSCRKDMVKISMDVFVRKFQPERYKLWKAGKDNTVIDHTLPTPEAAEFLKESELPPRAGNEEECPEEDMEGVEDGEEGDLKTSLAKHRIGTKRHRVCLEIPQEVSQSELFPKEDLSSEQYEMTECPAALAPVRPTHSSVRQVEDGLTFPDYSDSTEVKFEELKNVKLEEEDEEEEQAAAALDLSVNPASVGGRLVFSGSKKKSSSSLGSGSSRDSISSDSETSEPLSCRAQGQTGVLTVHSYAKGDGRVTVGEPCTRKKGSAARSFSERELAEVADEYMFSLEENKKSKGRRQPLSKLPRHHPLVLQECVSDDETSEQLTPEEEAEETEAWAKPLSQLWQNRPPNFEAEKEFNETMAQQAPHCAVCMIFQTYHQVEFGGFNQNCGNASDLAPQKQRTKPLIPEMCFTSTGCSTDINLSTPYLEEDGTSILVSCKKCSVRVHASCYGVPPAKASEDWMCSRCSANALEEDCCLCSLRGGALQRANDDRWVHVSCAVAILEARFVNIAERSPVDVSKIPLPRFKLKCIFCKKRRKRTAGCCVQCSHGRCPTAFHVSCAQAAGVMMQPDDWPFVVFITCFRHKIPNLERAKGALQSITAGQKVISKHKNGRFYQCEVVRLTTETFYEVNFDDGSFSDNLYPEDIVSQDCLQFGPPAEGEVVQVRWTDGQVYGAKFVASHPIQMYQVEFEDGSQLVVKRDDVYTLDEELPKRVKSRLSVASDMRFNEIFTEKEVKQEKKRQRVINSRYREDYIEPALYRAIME
Kind of test: Affinity pulldown from HeLa nuclear lysate, spectral count of JMJD2A/KDM4A. The format is binding. As to conditions: HeLa nuclear extract, 20 μM probe 6.

In test [4] the test system is JMJD2A/KDM4A. The test is described as above. The format is binding, human. As to conditions: HeLa nuclear extract, 20 μM probe 6, recombinant KDM4A spiked in at 25 nM.
The target of the next test is PHF8/KDM7A (Homo sapiens, UniProt Q9UPP1). Kind of test: Affinity pulldown from HeLa nuclear lysate, spectral count of PHF8/KDM7A. In kind it is binding. The conditions noted are these: HeLa nuclear extract. Summed up: as §1
Another test has as its target CHD8 (Homo sapiens, UniProt Q9HCK8). Kind of test: Affinity pulldown from HeLa nuclear lysate, spectral count of CHD8. In kind it is binding. As to conditions: HeLa nuclear extract. Summed up: as §1
In the next test the target is CHD7 (Homo sapiens, UniProt Q9P2D1). Kind of test: Affinity pulldown from HeLa nuclear lysate, spectral count of CHD7. In kind it is binding. The conditions noted are these: HeLa nuclear extract. Summed up: as §1
Another test has as its system HDAC1/2. Kind of test: Affinity pulldown from HeLa nuclear lysate, spectral count of HDAC1/2. The format is binding, human. The conditions noted are these: HeLa nuclear extract. In outline:
as §1

Setting [5] is: 20 μM probe 6, recombinant KDM4A spiked in at 25 nM.

From PMC4301071 (ACS Chemical Biology, 2014) come the findings set out here.

*1 amine or outer side, *2 acyl side, *3 side chain or, on linkers, in order; H or OH if unused. Where a SMILES comes first, the peptide text is derived from it. [ ]: non-standard residue; d: D form. The star is where a group is joined. X1 = CN(CCCC[C@H](N[*:1])C(=O)[*:2])CCCCN(O)C(=O)/C=C/C(=O)O; Biotin = O=C1N[C@H]2[C@H](CS[C@H]2CCCCC(=O)*)N1; Bpa = N[C@@H](Cc1ccc(C(=O)c2ccccc2)cc1)C(=O)O; PEG4 = NCCOCCOCCOCCOCCC(=O)O

Chain of CHD8 (Q9HCK8 whole entry): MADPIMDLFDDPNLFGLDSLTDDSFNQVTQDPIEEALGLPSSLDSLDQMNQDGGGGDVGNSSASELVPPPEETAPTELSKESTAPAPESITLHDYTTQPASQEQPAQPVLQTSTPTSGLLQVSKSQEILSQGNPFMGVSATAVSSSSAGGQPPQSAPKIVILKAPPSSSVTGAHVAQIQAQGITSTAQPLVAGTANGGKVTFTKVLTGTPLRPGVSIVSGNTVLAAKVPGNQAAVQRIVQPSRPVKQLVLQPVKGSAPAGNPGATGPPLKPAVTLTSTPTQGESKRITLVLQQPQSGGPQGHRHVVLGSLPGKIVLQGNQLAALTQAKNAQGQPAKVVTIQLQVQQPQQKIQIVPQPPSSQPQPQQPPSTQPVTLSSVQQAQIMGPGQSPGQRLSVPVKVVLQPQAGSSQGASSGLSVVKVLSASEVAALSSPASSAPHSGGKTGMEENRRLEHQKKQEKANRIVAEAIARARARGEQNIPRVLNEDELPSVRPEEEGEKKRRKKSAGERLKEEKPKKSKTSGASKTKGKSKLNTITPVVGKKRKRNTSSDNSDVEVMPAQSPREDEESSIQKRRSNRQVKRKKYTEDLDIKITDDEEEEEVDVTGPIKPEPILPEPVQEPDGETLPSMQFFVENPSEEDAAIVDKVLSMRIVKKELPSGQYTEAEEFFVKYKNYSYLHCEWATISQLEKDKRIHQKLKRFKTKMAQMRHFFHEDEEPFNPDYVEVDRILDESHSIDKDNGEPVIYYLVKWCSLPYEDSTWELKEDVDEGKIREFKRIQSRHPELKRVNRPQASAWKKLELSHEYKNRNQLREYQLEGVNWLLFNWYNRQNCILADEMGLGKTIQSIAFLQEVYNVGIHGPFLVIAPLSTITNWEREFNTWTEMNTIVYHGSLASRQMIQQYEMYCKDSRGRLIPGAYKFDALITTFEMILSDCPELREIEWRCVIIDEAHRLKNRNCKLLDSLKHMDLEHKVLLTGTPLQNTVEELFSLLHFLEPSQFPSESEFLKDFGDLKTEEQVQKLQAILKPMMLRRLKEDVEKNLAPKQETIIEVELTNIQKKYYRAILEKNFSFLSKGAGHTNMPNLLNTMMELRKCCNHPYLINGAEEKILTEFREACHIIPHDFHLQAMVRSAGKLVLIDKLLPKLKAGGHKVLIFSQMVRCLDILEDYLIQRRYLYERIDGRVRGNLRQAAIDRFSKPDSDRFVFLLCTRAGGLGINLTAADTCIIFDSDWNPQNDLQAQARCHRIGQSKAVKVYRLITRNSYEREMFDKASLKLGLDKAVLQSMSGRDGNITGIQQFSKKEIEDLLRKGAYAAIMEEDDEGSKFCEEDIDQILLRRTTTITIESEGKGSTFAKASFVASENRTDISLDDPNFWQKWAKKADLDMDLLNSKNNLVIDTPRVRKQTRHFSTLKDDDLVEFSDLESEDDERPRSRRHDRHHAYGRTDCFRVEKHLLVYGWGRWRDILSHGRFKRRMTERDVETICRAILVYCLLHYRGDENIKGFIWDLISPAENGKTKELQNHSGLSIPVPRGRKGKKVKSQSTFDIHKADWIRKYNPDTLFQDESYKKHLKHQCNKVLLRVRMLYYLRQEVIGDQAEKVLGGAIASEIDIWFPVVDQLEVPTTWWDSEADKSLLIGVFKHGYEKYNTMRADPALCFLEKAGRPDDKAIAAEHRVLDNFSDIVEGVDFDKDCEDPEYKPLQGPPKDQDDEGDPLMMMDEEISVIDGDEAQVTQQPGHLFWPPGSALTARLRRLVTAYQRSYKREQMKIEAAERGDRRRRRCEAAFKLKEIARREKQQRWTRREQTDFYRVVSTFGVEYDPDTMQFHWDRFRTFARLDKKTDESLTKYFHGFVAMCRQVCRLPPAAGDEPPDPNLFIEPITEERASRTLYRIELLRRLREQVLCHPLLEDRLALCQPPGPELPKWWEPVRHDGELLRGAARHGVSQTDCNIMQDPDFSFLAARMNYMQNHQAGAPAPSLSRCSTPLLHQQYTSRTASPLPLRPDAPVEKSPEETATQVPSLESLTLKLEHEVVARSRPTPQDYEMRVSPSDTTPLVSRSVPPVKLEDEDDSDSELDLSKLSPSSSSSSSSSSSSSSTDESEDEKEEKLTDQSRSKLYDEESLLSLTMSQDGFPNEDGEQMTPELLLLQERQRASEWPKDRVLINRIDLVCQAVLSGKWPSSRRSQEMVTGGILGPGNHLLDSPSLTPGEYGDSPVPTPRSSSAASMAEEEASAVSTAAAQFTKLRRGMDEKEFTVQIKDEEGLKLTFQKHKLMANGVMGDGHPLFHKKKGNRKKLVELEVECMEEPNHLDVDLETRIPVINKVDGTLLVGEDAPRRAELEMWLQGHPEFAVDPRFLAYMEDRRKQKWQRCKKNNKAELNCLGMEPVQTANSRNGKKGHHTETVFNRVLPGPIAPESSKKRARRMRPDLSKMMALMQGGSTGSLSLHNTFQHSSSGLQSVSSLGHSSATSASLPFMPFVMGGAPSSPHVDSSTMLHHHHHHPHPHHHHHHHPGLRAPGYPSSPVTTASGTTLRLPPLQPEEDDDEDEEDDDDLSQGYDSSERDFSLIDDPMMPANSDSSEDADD
Chain of PHF8/KDM7A (Q9UPP1 whole entry): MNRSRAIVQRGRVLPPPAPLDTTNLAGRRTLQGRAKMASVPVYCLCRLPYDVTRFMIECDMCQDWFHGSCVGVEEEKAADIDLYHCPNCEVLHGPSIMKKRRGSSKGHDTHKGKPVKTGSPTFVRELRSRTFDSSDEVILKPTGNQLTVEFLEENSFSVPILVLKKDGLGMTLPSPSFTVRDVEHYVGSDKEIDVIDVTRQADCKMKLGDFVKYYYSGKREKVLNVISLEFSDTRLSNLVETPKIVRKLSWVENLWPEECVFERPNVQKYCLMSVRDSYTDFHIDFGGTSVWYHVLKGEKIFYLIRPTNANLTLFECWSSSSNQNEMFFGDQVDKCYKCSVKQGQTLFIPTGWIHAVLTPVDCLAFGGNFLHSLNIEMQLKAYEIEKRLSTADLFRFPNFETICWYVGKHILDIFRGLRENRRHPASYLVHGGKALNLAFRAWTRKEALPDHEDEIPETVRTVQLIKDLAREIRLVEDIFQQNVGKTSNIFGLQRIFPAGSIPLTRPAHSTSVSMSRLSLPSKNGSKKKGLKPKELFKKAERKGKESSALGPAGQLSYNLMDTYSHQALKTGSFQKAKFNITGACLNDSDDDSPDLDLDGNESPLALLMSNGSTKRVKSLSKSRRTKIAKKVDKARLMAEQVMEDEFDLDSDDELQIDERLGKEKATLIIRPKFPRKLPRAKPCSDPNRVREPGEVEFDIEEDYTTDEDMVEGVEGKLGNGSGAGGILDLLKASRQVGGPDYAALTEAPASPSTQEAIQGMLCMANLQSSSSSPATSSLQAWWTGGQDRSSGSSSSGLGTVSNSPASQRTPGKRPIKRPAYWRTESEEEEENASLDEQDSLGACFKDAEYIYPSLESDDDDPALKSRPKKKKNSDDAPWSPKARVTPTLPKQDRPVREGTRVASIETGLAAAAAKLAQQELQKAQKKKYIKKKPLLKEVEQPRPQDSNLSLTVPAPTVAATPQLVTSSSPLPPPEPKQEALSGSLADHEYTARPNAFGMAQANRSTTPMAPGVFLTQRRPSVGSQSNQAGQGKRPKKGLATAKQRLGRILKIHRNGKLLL

With `CC(C)[C@H](NC(=O)CNC(=O)CNC(=O)[C@@H](NC(=O)[C@H](Cc1ccc(C(=O)c2ccccc2)cc1)NC(=O)CCOCCOCCOCCOCCNC(=O)CCCC[C@@H]1SC[C@@H]2NC(=O)N[C@@H]21)[C@@H](C)O)C(=O)N[C@@H](CCCCN(C)CCCCN(O)C(=O)/C=C/C(=O)O)C(=O)N[C@@H](CCCCN)C(=O)N1CCC[C@H]1C(=O)N[C@@H](Cc1c[nH]cn1)C(=O)N[C@@H](CCCNC(=N)N)C(N)=O` [probe 6] ({Biotin-PEG4}-[Bpa]TGGV[X1]KPHR-NH2), the “fold increased affinity compared to nonfunctionalized native H3K36me2 histone 20mer peptide” value at JHDM1A [1] is reported as roughly 2 fold. In addition, on JHDM1A [2], the “pulldown of JHDM1A” value was “complete absence of JHDM1A”. The “spectral count, endogenous” value at JMJD1C/KDM3C (20 μM probe 6) is listed as 6; at JMJD2A/KDM4A [3], 0; at PHF8/KDM7A (20 μM probe 6) it was 1; on CHD8 (20 μM probe 6), 2; on CHD7 (20 μM probe 6), 5; with HDAC1/2 (20 μM probe 6), 8. Further, the “spectral count, spiked-in” value at JMJD1C/KDM3C (setting [5]) worked out at 3; in the test with JMJD2A/KDM4A [4], 5; at PHF8/KDM7A (setting [5]), 1; at CHD8 (setting [5]) it was 3; at CHD7 (setting [5]), 1; in the test on HDAC1/2 (setting [5]) it was 3.
